Activity calls are given as the source filed them. The calls are words filed in the database; no cut-off is given here.
Legend:
[1] = target: T1, Putative uncharacterized protein pk7 (Plasmodium falciparum, UniProt O96214); test: (§1) Inhibition of Plasmodium falciparum PK7
T1 sequence (O96214 whole entry): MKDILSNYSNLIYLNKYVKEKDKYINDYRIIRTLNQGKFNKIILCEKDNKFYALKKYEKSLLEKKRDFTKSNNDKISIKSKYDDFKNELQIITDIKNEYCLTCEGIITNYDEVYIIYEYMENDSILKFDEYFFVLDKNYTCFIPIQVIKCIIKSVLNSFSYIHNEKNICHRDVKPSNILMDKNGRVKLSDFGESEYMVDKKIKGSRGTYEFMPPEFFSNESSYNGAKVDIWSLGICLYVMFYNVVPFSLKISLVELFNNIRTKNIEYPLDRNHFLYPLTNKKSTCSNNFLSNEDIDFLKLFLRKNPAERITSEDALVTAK

Plasmodium falciparum [2] = test: Antimalarial activity against chloroquine-sensitive Plasmodium falciparum 3D7 by [3H]hypoxanthine uptake; format: functional, organism-based
How it was run: (§2)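 P. falciparum blood-stage growth measured by ³H-hypoxanthine incorporation, with chloroquine as the reference standard. Strains: 3D7, a drug-sensitive laboratory clone of the NF54 isolate, and K1 (Thailand), which is resistant to chloroquine, pyrimethamine and cycloguanil. Values are IC50 in μM.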

KB = test: Cytotoxicity against human KB cells; format: cell-based
Plasmodium falciparum [3] = test: Antimalarial activity against multidrug-resistant Plasmodium falciparum K1 by [3H]hypoxanthine uptake; format: functional, organism-based; how it was run: as §2
[4] = Selectivity index, ratio of IC50 for human KB cells to IC50 for Plasmodium falciparum 3D7; format: toxicity, cell-based; details: read-out: Ratio IC50
How it was run: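 Ratio of the human KB cell cytotoxicity IC50 to the P. falciparum 3D7 IC50. 3D7 is a drug-sensitive laboratory clone of the NF54 isolate. Parasite IC50 (μM) came from a 3H-hypoxanthine incorporation assay run with chloroquine as the standard.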

[5] = target: T2, Putative uncharacterized protein pk7 (Plasmodium falciparum) (UniProt O96214); test: as §1
T2 sequence (whole entry): T1 sequence (O96214 whole entry)

Structure (SMILES) | IC50 [1] [µM] | other results
CN(Cc1ccc(F)cc1)c1ccc2ncc(-c3ccc(CN4CCC(O)CC4)cc3)n2n1 | 103 | 
C[C@@H](CO)Nc1ccc2ncc(-c3ccc(C#N)cc3)n2n1 | 0.44 | IC50 (Plasmodium falciparum [2]): 5.26 µM; IC50 (KB): 21.2 µM; IC50 (Plasmodium falciparum [3]): 9.93 µM; selectivity ratio [4]: 4.03
CC(C)[C@@H](N)c1cccc(N2CCOCC2)c1 |  | Activity [5]: inactive
CN(Cc1ccc(F)cc1)c1ccc2ncc(-c3ccc(Cn4ccnc4)cc3)n2n1 | 56 | 
CC(C)[C@@H](CO)Nc1ccc2ncc(-c3ccc(C#N)cc3)n2n1 | 0.28 | IC50 (Plasmodium falciparum [2]): 2.6 µM; IC50 (KB): 52.2 µM; IC50 (Plasmodium falciparum [3]): 6.86 µM; selectivity ratio [4]: 20.1
CC(C)[C@@H](CO)Nc1ccc2ncc(-c3ccc(CC(=O)O)cc3)n2n1 | 111 | 
CC(C)[C@@H](CO)Nc1ccc2ncc(-c3ccc(C(N)=O)cc3)n2n1 | 0.77 | IC50 (Plasmodium falciparum [2]): 2.46 µM; IC50 (KB): 13 µM; IC50 (Plasmodium falciparum [3]): 3.89 µM; selectivity ratio [4]: 5.27
CCN(CC)CCCC(C)Nc1ccnc2cc(Cl)ccc12 (stereo not given) [CHLOROQUINE] |  | IC50 (KB): 97.5 µM
CC(C)[C@H](N)c1cccc(N2CCOCC2)c1 | 43 | 
COC[C@H](C)Nc1ccc2ncc(-c3ccc(C#N)cc3)n2n1 | 0.82 | IC50 (Plasmodium falciparum [2]): 6.06 µM; IC50 (KB): 25.8 µM; IC50 (Plasmodium falciparum [3]): 10.5 µM; selectivity ratio [4]: 4.25
N#Cc1ccc(-c2cnc3ccc(N[C@H]4CC[C@H](O)CC4)nn23)cc1 | 0.13 | IC50 (Plasmodium falciparum [2]): 1.03 µM; IC50 (KB): 24 µM; IC50 (Plasmodium falciparum [3]): 2.65 µM; selectivity ratio [4]: 23.3
CN(Cc1ccc(F)cc1)c1ccc2ncc(-c3ccc(N)cc3)n2n1 | 42 | 
CC(C)[C@@H](CO)Nc1ccc2ncc(-c3ccc(CN)cc3)n2n1 | 104 | 
N#Cc1ccc(-c2cnc3ccc(NCC4CC4)nn23)cc1 | 0.58 | IC50 (Plasmodium falciparum [2]): 7.15 µM; IC50 (KB): 21.2 µM; IC50 (Plasmodium falciparum [3]): 12.7 µM; selectivity ratio [4]: 2.96

The next lines start with results.

IC50 [1] [µM] | Structure (SMILES) | other results
34 | CC(C)[C@@H](CO)Nc1ccc2ncc(-c3ccc(N)cc3)n2n1 | 
21 | CN(Cc1ccc(F)cc1)c1ccc2ncc(-c3ccc(CO)cc3)n2n1 | 
7.4 | CC(C)[C@@H](CO)Nc1ccc2ncc(-c3ccc(CO)cc3)n2n1 | 
8 | N#Cc1ccc(-c2cnc3ccc(NCc4ccc(N5CCOCC5)cc4)nn23)cc1 | 
0.26 | N#Cc1ccc(-c2cnc3ccc(N[C@H]4CCC[C@H](O)C4)nn23)cc1 (racemic) | 
25 | CC(C)[C@@H](CO)Nc1ccc2ncc(-c3ccc(CC#N)cc3)n2n1 | 
34 | CN(Cc1ccc(F)cc1)c1ccc2ncc(-c3ccc(CNCO)cc3)n2n1 | 
0.81 | N#Cc1ccc(-c2cnc3ccc(NCc4cccnc4)nn23)cc1 | 
0.75 | N#Cc1ccc(-c2cnc3ccc(NCC4CCCO4)nn23)cc1 (stereo not given) | 
0.22 | N#Cc1ccc(-c2cnc3ccc(N[C@H]4CCCC[C@@H]4O)nn23)cc1 (racemic) | 
4.8 | C[C@@H](N)c1cccc(N2CCOCC2)c1 | 
1.1 | CN(Cc1ccc(F)cc1)c1ccc2ncc(-c3ccc(C(N)=O)cc3)n2n1 | 
7.9 | c1cncc(CNc2ccc3ncc(-c4ccncc4)n3n2)c1 | 
11.6 | COc1ccc(-c2cnc3ccc(NCc4cccnc4)nn23)cc1 | 
2.1 | N#Cc1ccc(-c2cnc3ccc(NC4CCCNC4)nn23)cc1 (racemic) | 
25 | C[C@H](N)c1cccc(N2CCOCC2)c1 | 
1 | C[C@H](CO)Nc1ccc2ncc(-c3ccc(C#N)cc3)n2n1 | 
1 | N#Cc1ccc(-c2cnc3ccc(NCCO)nn23)cc1 | 
1.26 | CN(Cc1cccnc1)c1ccc2ncc(-c3ccc(C#N)cc3)n2n1 | 
1.07 | CN(Cc1ccc(F)cc1)c1ccc2ncc(-c3ccc(C#N)cc3)n2n1 | 
0.34 | N#Cc1ccc(-c2cnc3ccc(NC4CCCCC4)nn23)cc1 | 
1.4 | COCCNc1ccc2ncc(-c3ccc(C#N)cc3)n2n1 | 
